Converted amounts (≈) assume the structure as drawn. The source made the active and inactive calls. The calls are words filed in the database; no cut-off is given here.
How the values were obtained:
[1] = test system: Staphylococcus aureus; experiment: Antibacterial activity against methicillin/ceftriaxone/meropenem/gentamycin/linezolid-resistant Staphylococcus aureus NRS10100 clinical isolate assessed as bacterial growth inhibition incubated for 16 to 18 hrs by CLSI based antibiotic susceptibility testing method; type: functional; conditions: time 16-18 hrs
Outline: (§1)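 Broth microdilution in cation-adjusted Mueller-Hinton broth. Compounds were tested at […], with levofloxacin as reference and medium-only controls. Plates were incubated at 37 °C for 16-18 h. MIC was the lowest concentration with no visible growth; three independent determinations, each in duplicate.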

[2] = test system: Staphylococcus aureus; experiment: Antibacterial activity against methicillin/ceftriaxone/meropenem-resistant Staphylococcus aureus NRS10193 clinical isolate assessed as bacterial growth inhibition incubated for 16 to 18 hrs by CLSI based antibiotic susceptibility testing method; type: functional; conditions: time 16-18 hrs; outline: as §1
[3] = test system: Staphylococcus aureus; experiment: Antibacterial activity against methicillin/ceftriaxone/meropenem-resistant Staphylococcus aureus NRS10129 clinical isolate assessed as bacterial growth inhibition incubated for 16 to 18 hrs by CLSI based antibiotic susceptibility testing method; type: functional; conditions: time 16-18 hrs; outline: as §1
[4] = test system: Escherichia coli; experiment: Antibacterial activity against Escherichia coli ATCC 25922 assessed as bacterial growth inhibition incubated for 16 to 18 hrs by CLSI based antibiotic susceptibility testing method; type: functional, organism-based; conditions: time 16-18 hrs; outline: as §1
[5] = test system: Pseudomonas aeruginosa; experiment: Antibacterial activity against Pseudomonas aeruginosa ATCC 27853 assessed as bacterial growth inhibition incubated for 16 to 18 hrs by CLSI based antibiotic susceptibility testing method; type: functional, organism-based; conditions: time 16-18 hrs; outline: as §1
[6] = test system: Staphylococcus aureus; experiment: Antibacterial activity against methicillin/ceftriaxone/meropenem/gentamycin/linezolid-resistant Staphylococcus aureus NRS10119 clinical isolate assessed as bacterial growth inhibition incubated for 16 to 18 hrs by CLSI based antibiotic susceptibility testing method; type: functional; conditions: time 16-18 hrs; outline: as §1
[7] = test system: Staphylococcus aureus; experiment: Antibacterial activity against methicillin/ceftriaxone/meropenem-resistant Staphylococcus aureus NRS10186 clinical isolate assessed as bacterial growth inhibition incubated for 16 to 18 hrs by CLSI based antibiotic susceptibility testing method; type: functional; conditions: time 16-18 hrs; outline: as §1
[8] = test system: Staphylococcus aureus; experiment: Antibacterial activity against methicillin/ceftriaxone/meropenem/vancomycin/teicoplanin-resistant Staphylococcus aureus VRS12 clinical isolate assessed as bacterial growth inhibition incubated for 16 to 18 hrs by CLSI based antibiotic susceptibility testing method; type: functional; conditions: time 16-18 hrs; outline: as §1
[9] = Selectivity index, ratio of CC50 for African green monkey Vero cells to MIC for Staphylococcus aureus ATCC 29213; type: toxicity, cell-based; conditions: read-out: Selectivity Index
[10] = test system: Staphylococcus aureus; experiment: Antibacterial activity against methicillin/ceftriaxone/meropenem/gentamycin/vancomycin/teicoplanin-resistant Staphylococcus aureus VRS1 clinical isolate assessed as bacterial growth inhibition incubated for 16 to 18 hrs by CLSI based antibiotic susceptibility testing method; type: functional; conditions: time 16-18 hrs; outline: as §1
[11] = Cytotoxicity against African green monkey Vero cells by MTT assay; type: toxicity, cell-based; conditions: chlorocebus sabaeus
Outline: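 Vero cells were seeded at ~10³ per well at 37 °C, 5% CO2. After 24 h, compounds were added at 5-100 mg/L for 72 h. […] was added for 4 h, formazan was dissolved in DMSO and read at 540 nm. CC50 was taken as the lowest concentration reducing viability by 50%; doxorubicin was the positive control; triplicate.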

[12] = test system: Staphylococcus aureus; experiment: Antibacterial activity against methicillin/ceftriaxone/meropenem-resistant Staphylococcus aureus NRS10192 clinical isolate assessed as bacterial growth inhibition incubated for 16 to 18 hrs by CLSI based antibiotic susceptibility testing method; type: functional; conditions: time 16-18 hrs; outline: as §1
[13] = test system: Mycolicibacterium fortuitum; experiment: Antimycobacterial activity against Mycobacterium fortuitum ATCC 6841 assessed as bacterial growth inhibition incubated for 72 hrs by resazurin dye based broth microdilution method; type: functional, organism-based
Outline: (§2)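 Broth microdilution in Middlebrook 7H9 with 10% ADC-Tween-80 (0.2% glycerol, 0.05% Tween-80), inoculum ~10⁶ cfu/mL. Compounds came from 10 mg/mL DMSO stocks and were tested as two-fold serial dilutions at 37 °C, 7 days for M. tuberculosis H37Rv and 72 h for NTM. Growth was read visually with PrestoBlue resazurin dye; MIC was the lowest concentration preventing growth. Triplicate determinations, each in duplicate.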

[14] = test system: Klebsiella pneumoniae; experiment: Antibacterial activity against Klebsiella pneumoniae BAA 1705 assessed as bacterial growth inhibition incubated for 16 to 18 hrs by CLSI based antibiotic susceptibility testing method; type: functional, organism-based; conditions: time 16-18 hrs; outline: as §1
[15] = test system: Mycobacteroides chelonae; experiment: Antimycobacterial activity against Mycobacteroides chelonae ATCC 35752 assessed as bacterial growth inhibition incubated for 72 hrs by resazurin dye based broth microdilution method; type: functional, organism-based; outline: as §2
[16] = test system: Mycobacterium tuberculosis; experiment: Antimycobacterial activity against Mycobacterium tuberculosis H37Rv ATCC 27294 assessed as bacterial growth inhibition incubated for 7 days by resazurin dye based broth microdilution method; type: functional; conditions: H37Rv ATCC 27294, 168 h, time 7 day; outline: as §2
[17] = test system: Staphylococcus aureus; experiment: Antibacterial activity against methicillin-sensitive Staphylococcus aureus ATCC 29213 clinical isolate assessed as bacterial growth inhibition incubated for 16 to 18 hrs by CLSI based antibiotic susceptibility testing method; type: functional; conditions: time 16-18 hrs; outline: as §1
[18] = test system: Acinetobacter baumannii; experiment: Antibacterial activity against Acinetobacter baumannii BAA 1605 assessed as bacterial growth inhibition incubated for 16 to 18 hrs by CLSI based antibiotic susceptibility testing method; type: functional, organism-based; conditions: time 16-18 hrs; outline: as §1
[19] = test system: Mycobacteroides abscessus; experiment: Antimycobacterial activity against Mycobacterium abscessus ATCC 19977 assessed as bacterial growth inhibition incubated for 72 hrs by resazurin dye based broth microdilution method; type: functional, organism-based; outline: as §2
[20] = test system: Staphylococcus aureus; experiment: Antibacterial activity against methicillin/ceftriaxone-resistant Staphylococcus aureus NRS10194 clinical isolate assessed as bacterial growth inhibition incubated for 16 to 18 hrs by CLSI based antibiotic susceptibility testing method; type: functional; conditions: time 16-18 hrs; outline: as §1
[21] = test system: Staphylococcus aureus; experiment: Antibacterial activity against Staphylococcus aureus ATCC 29213 assessed as bacterial growth inhibition incubated for 16 to 18 hrs by CLSI based antibiotic susceptibility testing method; type: functional; conditions: time 16-18 hrs; outline: as §1
[22] = test system: Staphylococcus aureus; experiment: Antibacterial activity against methicillin/ceftriaxone/meropenem-resistant Staphylococcus aureus NRS10198 clinical isolate assessed as bacterial growth inhibition incubated for 16 to 18 hrs by CLSI based antibiotic susceptibility testing method; type: functional; conditions: time 16-18 hrs; outline: as §1
[23] = test system: Staphylococcus aureus; experiment: Antibacterial activity against methicillin/ceftriaxone/meropenem/vancomycin/teicoplanin-resistant Staphylococcus aureus VRS4 clinical isolate assessed as bacterial growth inhibition incubated for 16 to 18 hrs by CLSI based antibiotic susceptibility testing method; type: functional; conditions: time 16-18 hrs; outline: as §1
[24] = test system: Staphylococcus aureus; experiment: Antibacterial activity against methicillin/ceftriaxone/meropenem-resistant Staphylococcus aureus NRS10191 clinical isolate assessed as bacterial growth inhibition incubated for 16 to 18 hrs by CLSI based antibiotic susceptibility testing method; type: functional; conditions: time 16-18 hrs; outline: as §1

Row | Structure (SMILES) | MIC [1] [µg/mL] | MIC [2] [µg/mL] | MIC [3] [µg/mL] | growth inhibition (GI) [4] | growth inhibition (GI) [5] | MIC [6] [µg/mL] | MIC [7] [µg/mL] | MIC [8] [µg/mL] | selectivity ratio [9] | MIC [10] [µg/mL] | CC50 [11] [µg/mL] | MIC [12] [µg/mL] | growth inhibition (GI) [13] | growth inhibition (GI) [14] | growth inhibition (GI) [15] | MIC [16] [µg/mL] | MIC [17] [µg/mL] | growth inhibition (GI) [18] | growth inhibition (GI) [19] | MIC [20] [µg/mL] | also measured
1 | O=C(CN1C(=O)c2cccc3cccc(c23)C1=O)N1CCC(NC(=S)Nc2ccccc2)CC1 | 1 (≈ 2.12 µM) | 0.25 (≈ 0.529 µM) | 1 (≈ 2.12 µM) | inactive | inactive | 0.25 (≈ 0.529 µM) | 0.25 (≈ 0.529 µM) | 0.5 (≈ 1.06 µM) | > 200 | 0.5 (≈ 1.06 µM) | > 100 | 0.25 (≈ 0.529 µM) | inactive | inactive | inactive | > 64 | 1 (≈ 2.12 µM) | inactive | inactive | 1 (≈ 2.12 µM) | MIC [21]: 0.5 µg/mL (≈ 1.06 µM); MIC [22]: 0.25 µg/mL (≈ 0.529 µM); MIC [23]: 0.25 µg/mL (≈ 0.529 µM); MIC [24]: 0.25 µg/mL (≈ 0.529 µM)
2 | O=C(CN1C(=O)c2cccc3cccc(c23)C1=O)N1CCN(C(=S)NC2CCCCC2)CC1 | 0.5 (≈ 1.08 µM) | 0.25 (≈ 0.538 µM) | 0.25 (≈ 0.538 µM) | inactive | inactive | 0.25 (≈ 0.538 µM) | 0.125 (≈ 0.269 µM) | 0.25 (≈ 0.538 µM) | > 400 | 0.25 (≈ 0.538 µM) | > 100 | 0.125 (≈ 0.269 µM) | inactive | inactive | inactive | > 64 | 0.125 (≈ 0.269 µM) | inactive | inactive | 0.125 (≈ 0.269 µM) | MIC [21]: 0.25 µg/mL (≈ 0.538 µM); MIC [22]: 0.25 µg/mL (≈ 0.538 µM); MIC [23]: 0.25 µg/mL (≈ 0.538 µM); MIC [24]: 0.25 µg/mL (≈ 0.538 µM)
3 | O=C1c2cccc3cccc(c23)C(=O)N1CCN1CCN(C(=S)Nc2ccccc2)CC1 | 4 (≈ 9 µM) | 2 (≈ 4.5 µM) | 4 (≈ 9 µM) | inactive | inactive | 4 (≈ 9 µM) | 4 (≈ 9 µM) | 4 (≈ 9 µM) | > 50 | 4 (≈ 9 µM) | > 100 | 2 (≈ 4.5 µM) | inactive | inactive | inactive | > 64 | 4 (≈ 9 µM) | inactive | inactive | 4 (≈ 9 µM) | MIC [21]: 2 µg/mL (≈ 4.5 µM); MIC [22]: 2 µg/mL (≈ 4.5 µM); MIC [23]: 2 µg/mL (≈ 4.5 µM); MIC [24]: 2 µg/mL (≈ 4.5 µM)
4 | O=C(CCN1C(=O)c2cccc3cccc(c23)C1=O)N1CCN(C(=S)NC2CCCCC2)CC1 | 4 (≈ 8.36 µM) | 4 (≈ 8.36 µM) | 2 (≈ 4.18 µM) | inactive | inactive | 2 (≈ 4.18 µM) | 1 (≈ 2.09 µM) | 2 (≈ 4.18 µM) | > 50 | 2 (≈ 4.18 µM) | > 50 | 1 (≈ 2.09 µM) | inactive | inactive | inactive | > 64 | 2 (≈ 4.18 µM) | inactive | inactive | 2 (≈ 4.18 µM) | MIC [21]: 1 µg/mL (≈ 2.09 µM); MIC [22]: 1 µg/mL (≈ 2.09 µM); MIC [23]: 1 µg/mL (≈ 2.09 µM); MIC [24]: 2 µg/mL (≈ 4.18 µM)

Reference: ChEMBL document CHEMBL5385966, “Synthesis and biological evaluation of new naphthalimide-thiourea derivatives as potent antimicrobial agents active against multidrug-resistant Staphylococcus aureus and Mycobacterium tuberculosis” (RSC Med Chem, 2024)
